≈ marks a conversion by molar mass, not a printed value. Structures can show the parent of a compound that is named as a salt.
Experiments:
[1] = target: recombinant NanA of DSM20566 (Streptococcus pneumoniae, UniProt P62575); format: biochemical, S. pneumoniae; conditions: read-out: substrate affinity (Km) of rNanA; substrate 4-MUNANA
[2] = system: pneumococcal NA of strain DSM20566; assay: Lectin-based hemagglutination; format: cell-based, S. pneumoniae; conditions: minimal NA inhibitory concentration
[3] = system: pneumococcal NA of strain D39; assay: Lectin-based hemagglutination; format: cell-based, S. pneumoniae; conditions: for Inhibitory concentration (HA assay): minimal NA inhibitory concentration, strain D39
[4] = system: pneumococcal NA of strain CJ9400; assay: Lectin-based hemagglutination; format: cell-based, S. pneumoniae; conditions: minimal NA inhibitory concentration
S. pneumoniae DSM20566 [5] = assay: Biofilm inhibition assay; format: cell-based; conditions: DSM20566, TSB, 24 h
S. pneumoniae D39 [6] = assay: Biofilm inhibition assay; format: cell-based; conditions: D39, TSB, 24 h
S. pneumoniae DSM14378 [7] = assay: Biofilm inhibition assay; format: cell-based; conditions: DSM14378, TSB, 24 h
S. pneumoniae CJ9400 [8] = assay: Biofilm inhibition assay; format: cell-based; conditions: CJ9400, TSB, 24 h
S. pneumoniae CF6937 [9] = assay: Biofilm inhibition assay; format: cell-based; conditions: CF6937, TSB, 24 h
S. pneumoniae BC7326 [10] = assay: Biofilm inhibition assay; format: cell-based; conditions: BC7326, TSB, 24 h
S. pneumoniae CF8919 [11] = assay: Biofilm inhibition assay; format: cell-based; conditions: CF8919, TSB, 24 h
S. pneumoniae PN8828 [12] = assay: Biofilm inhibition assay; format: cell-based; conditions: PN8828, TSB, 24 h
S. pneumoniae BC57 [13] = assay: Biofilm inhibition assay; format: cell-based; conditions: BC57, TSB, 24 h
S. pneumoniae DSM20566 [14] = assay: Minimal bactericidal concentration; format: cell-based; conditions: viability reduced by ≥99.9%
S. pneumoniae D39 [15] = assay: Minimal bactericidal concentration; format: cell-based; conditions: viability reduced by ≥99.9%
S. pneumoniae DSM14378 [16] = assay: Minimal bactericidal concentration; format: cell-based; conditions: viability reduced by ≥99.9%
S. pneumoniae CJ9400 [17] = assay: Minimal bactericidal concentration; format: cell-based; conditions: viability reduced by ≥99.9%
S. pneumoniae CF6937 [18] = assay: Minimal bactericidal concentration; format: cell-based; conditions: viability reduced by ≥99.9%
S. pneumoniae BC7326 [19] = assay: Minimal bactericidal concentration; format: cell-based; conditions: viability reduced by ≥99.9%
S. pneumoniae [20] = assay: Bactericidal activity, studied pneumococci; format: cell-based; conditions: for concentration up to which no inhibitory or bactericidal activity was exhibited: maximum tested concentration
[21] = system: pneumococcal adherence to pulmonary epithelial A549 cells; conditions: DSM20566 and PN8828
pneumococcal NA [22] = target: T1, pneumococcal NA (Streptococcus pneumoniae, UniProt P62575); format: biochemical, S. pneumoniae
T1 sequence (P62575 54-1006): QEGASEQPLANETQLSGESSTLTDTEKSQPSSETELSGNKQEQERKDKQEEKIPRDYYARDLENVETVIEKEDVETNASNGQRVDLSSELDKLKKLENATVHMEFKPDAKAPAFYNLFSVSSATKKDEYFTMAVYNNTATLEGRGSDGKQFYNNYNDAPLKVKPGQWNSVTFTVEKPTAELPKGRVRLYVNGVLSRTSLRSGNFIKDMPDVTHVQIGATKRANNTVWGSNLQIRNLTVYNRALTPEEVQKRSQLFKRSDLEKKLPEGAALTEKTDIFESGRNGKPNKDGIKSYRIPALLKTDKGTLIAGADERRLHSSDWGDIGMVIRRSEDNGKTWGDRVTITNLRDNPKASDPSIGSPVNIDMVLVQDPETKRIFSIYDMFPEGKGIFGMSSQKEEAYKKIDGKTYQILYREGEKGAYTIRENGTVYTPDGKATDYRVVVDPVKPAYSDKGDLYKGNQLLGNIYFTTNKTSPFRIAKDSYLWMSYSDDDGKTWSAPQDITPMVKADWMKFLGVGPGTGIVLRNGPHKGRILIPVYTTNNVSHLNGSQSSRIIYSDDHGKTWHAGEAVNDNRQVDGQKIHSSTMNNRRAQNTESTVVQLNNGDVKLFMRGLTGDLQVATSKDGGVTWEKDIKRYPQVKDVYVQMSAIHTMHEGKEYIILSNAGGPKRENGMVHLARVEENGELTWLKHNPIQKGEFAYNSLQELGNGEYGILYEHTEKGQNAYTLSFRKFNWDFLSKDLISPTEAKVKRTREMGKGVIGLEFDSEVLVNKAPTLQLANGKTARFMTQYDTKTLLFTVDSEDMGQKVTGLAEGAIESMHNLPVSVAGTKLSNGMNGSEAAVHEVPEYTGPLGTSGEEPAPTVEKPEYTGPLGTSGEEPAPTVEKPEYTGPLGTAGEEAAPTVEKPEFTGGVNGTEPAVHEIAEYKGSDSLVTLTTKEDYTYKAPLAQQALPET

S. pneumoniae DSM20566 [23] = assay: Broth microdilution assay; format: cell-based; conditions: Streptococcus pneumoniae, DSM20566, 18 h, read-out: 90% minimal inhibitory concentration
S. pneumoniae D39 [24] = assay: Broth microdilution assay; format: cell-based; conditions: Streptococcus pneumoniae, D39, 18 h, read-out: 90% minimal inhibitory concentration
S. pneumoniae DSM14378 [25] = assay: Broth microdilution assay; format: cell-based; conditions: Streptococcus pneumoniae, DSM14378, 18 h, read-out: 90% minimal inhibitory concentration
S. pneumoniae CJ9400 [26] = assay: Broth microdilution assay; format: cell-based; conditions: Streptococcus pneumoniae, CJ9400, 18 h, read-out: 90% minimal inhibitory concentration
S. pneumoniae CF6937 [27] = assay: Broth microdilution assay; format: cell-based; conditions: Streptococcus pneumoniae, CF6937, 18 h, read-out: 90% minimal inhibitory concentration
S. pneumoniae BC7326 [28] = assay: Broth microdilution assay; format: cell-based; conditions: Streptococcus pneumoniae, BC7326, 18 h, read-out: 90% minimal inhibitory concentration
S. pneumoniae CF8919 [29] = assay: Broth microdilution assay; format: cell-based; conditions: Streptococcus pneumoniae, CF8919, 18 h, read-out: 90% minimal inhibitory concentration
S. pneumoniae PN8828 [30] = assay: Broth microdilution assay; format: cell-based; conditions: Streptococcus pneumoniae, PN8828, 18 h, read-out: 90% minimal inhibitory concentration
S. pneumoniae BC57 [31] = assay: Broth microdilution assay; format: cell-based; conditions: Streptococcus pneumoniae, BC57, 18 h, read-out: 90% minimal inhibitory concentration
S. pneumoniae [32] = assay: Broth microdilution assay; format: cell-based; conditions: Streptococcus pneumoniae, read-out: MIC90 values
Procedure, shortened: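 Pneumococci were pre-grown in BHI with gentle shaking at 37°C for 4–5 h (mid-exponential), adjusted to McFarland 0.5 (1.5 × 10^8 cfu/mL) and diluted 50× in BHI. 50 µL bacteria plus 100 µL of two-fold compound dilutions (top 50 or 200 µM) in BHI were run in duplicate, overnight at 37°C, 5% CO₂. OD620 at 18 h minus 0 h was taken relative to no-compound growth control; MIC90 is 90% turbidity reduction.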

pneumococcal NA [33] = target: T1, pneumococcal NA; format: biochemical, S. pneumoniae; conditions: precipitated total proteins of all strains
pneumococcal NA [34] = target: T1, pneumococcal NA; conditions: ref Gut et al., 2011; cited from earlier work

Chain of recombinant NanA of DSM20566 (P62575 116-1035 limits assumed): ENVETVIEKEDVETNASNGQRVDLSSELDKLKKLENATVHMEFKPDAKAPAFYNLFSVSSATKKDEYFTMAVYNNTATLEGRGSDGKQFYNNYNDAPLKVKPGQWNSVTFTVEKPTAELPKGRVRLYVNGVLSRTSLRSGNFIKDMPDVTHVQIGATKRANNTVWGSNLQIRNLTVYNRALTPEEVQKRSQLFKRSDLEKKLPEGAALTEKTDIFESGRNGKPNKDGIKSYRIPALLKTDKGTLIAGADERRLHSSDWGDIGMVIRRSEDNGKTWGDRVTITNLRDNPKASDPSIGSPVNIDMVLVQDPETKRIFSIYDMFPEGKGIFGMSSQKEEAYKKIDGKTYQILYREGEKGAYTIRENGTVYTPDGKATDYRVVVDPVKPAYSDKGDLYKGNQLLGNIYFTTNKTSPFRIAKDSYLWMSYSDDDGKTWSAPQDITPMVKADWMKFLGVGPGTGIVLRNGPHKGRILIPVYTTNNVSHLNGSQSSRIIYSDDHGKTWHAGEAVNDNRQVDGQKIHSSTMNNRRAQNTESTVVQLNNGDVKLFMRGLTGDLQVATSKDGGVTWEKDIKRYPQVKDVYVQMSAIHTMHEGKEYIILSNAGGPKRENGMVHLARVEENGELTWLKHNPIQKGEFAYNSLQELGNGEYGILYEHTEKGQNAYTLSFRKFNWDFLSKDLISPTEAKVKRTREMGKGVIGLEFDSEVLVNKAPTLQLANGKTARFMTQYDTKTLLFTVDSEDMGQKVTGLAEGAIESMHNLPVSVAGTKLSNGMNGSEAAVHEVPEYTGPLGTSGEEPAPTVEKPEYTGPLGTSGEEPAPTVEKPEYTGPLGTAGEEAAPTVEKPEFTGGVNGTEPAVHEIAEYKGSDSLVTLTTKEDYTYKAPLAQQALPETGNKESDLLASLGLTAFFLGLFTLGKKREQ

Row | SMILES | Inhibitory concentration (HA assay) [2] [µM] | Inhibitory concentration (HA assay) [3] [µM] | Inhibitory concentration (HA assay) [4] [µM] | 90% minimal biofilm inhibitory concentration (S. pneumoniae DSM20566 [5]) [µM] | 90% minimal biofilm inhibitory concentration (S. pneumoniae D39 [6]) [µM] | 90% minimal biofilm inhibitory concentration (S. pneumoniae DSM14378 [7]) [µM] | 90% minimal biofilm inhibitory concentration (S. pneumoniae CJ9400 [8]) [µM] | 90% minimal biofilm inhibitory concentration (S. pneumoniae CF6937 [9]) [µM] | 90% minimal biofilm inhibitory concentration (S. pneumoniae BC7326 [10]) [µM] | 90% minimal biofilm inhibitory concentration (S. pneumoniae CF8919 [11]) [µM] | 90% minimal biofilm inhibitory concentration (S. pneumoniae PN8828 [12]) [µM] | 90% minimal biofilm inhibitory concentration (S. pneumoniae BC57 [13]) [µM] | Bactericidal concentration (S. pneumoniae DSM20566 [14]) [µM] | Bactericidal concentration (S. pneumoniae D39 [15]) [µM] | Bactericidal concentration (S. pneumoniae DSM14378 [16]) [µM] | Bactericidal concentration (S. pneumoniae CJ9400 [17]) [µM] | Bactericidal concentration (S. pneumoniae CF6937 [18]) [µM] | Bactericidal concentration (S. pneumoniae BC7326 [19]) [µM] | MIC (S. pneumoniae DSM20566 [23]) [µM] | MIC (S. pneumoniae D39 [24]) [µM] | also measured
1 | CC(=O)N[C@H]1[C@H]([C@H](O)[C@H](O)CO)O[C@@](Oc2ccc3c(C)cc(=O)oc3c2)(C(=O)O)C[C@@H]1O [4-MUNANA, 2′-(4-methylumbelliferyl)-α-D-N-acetylneuraminic acid sodium salt hydrate] |  |  |  |  |  |  |  |  |  |  |  |  |  |  |  |  |  |  |  |  | Km [1]: 23.6 µM
2 | CC(=O)N[C@H]1[C@H]([C@H](O)[C@H](O)CO)OC(C(=O)O)=C[C@@H]1O [DANA, 2,3-dehydro-2-deoxy-N-acetylneuraminic acid] | 45.3 ± 30.6 | > 100 | 15.4 ± 10.8 | > 50 | > 50 | > 50 | > 50 | > 50 | > 50 | > 50 | > 50 | > 50 | > 50 | > 50 | > 50 | > 50 | > 50 | > 50 |  |  | activity in HA assay (in words) ([3]; reference strain D39): no activity; concentration up to which no inhibitory or bactericidal activity was exhibited (S. pneumoniae [20]): > 50 µM; effect on adhesion of pneumococci to A549 cells (in words) [21]: did not reduce pneumococcal adherence
3 | O=C(CCc1ccccc1)C[C@@H]1C[C@@H](c2ccccc2)c2c(cc(/C=C/c3ccccc3)oc2=O)O1 [katsumadain A] | 3.2 ± 0.0 | 1.0 ± 0.0 | 0.7 ± 0.4 | > 50 | > 50 | > 50 | > 50 | > 50 | > 50 | > 50 | > 50 | > 50 | > 50 | > 50 | > 50 | > 50 | > 50 | > 50 | > 50 | > 50 | IC50 (pneumococcal NA [22]; read-out: IC50, CL-based assay, range among the strains): 310 to 1610 nM; MIC (S. pneumoniae DSM14378 [25]): > 50 µM; MIC (S. pneumoniae CJ9400 [26]): > 50 µM; MIC (S. pneumoniae CF6937 [27]): > 50 µM; MIC (S. pneumoniae BC7326 [28]): > 50 µM; MIC (S. pneumoniae CF8919 [29]): > 50 µM; MIC (S. pneumoniae PN8828 [30]): > 50 µM; MIC (S. pneumoniae BC57 [31]): > 50 µM; concentration up to which no inhibitory or bactericidal activity was exhibited (S. pneumoniae [20]): > 50 µM; effect on adhesion of pneumococci to A549 cells (in words) [21]: did not reduce pneumococcal adherence
4 | CO[C@H]1/C=C/O[C@@]2(C)Oc3c(C)c(O)c4c(O)c(c(/C=N/N5CCN(C)CC5)c(O)c4c3C2=O)NC(=O)/C(C)=C\C=C\[C@H](C)[C@H](O)[C@@H](C)[C@@H](O)[C@@H](C)[C@H](OC(C)=O)[C@@H]1C [rifampicin] |  |  |  | 0.049 ± 0.030 | 0.013 ± 0.002 | 0.014 ± 0.008 | 0.003 ± 0.001 | 0.020 ± 0.002 | 0.016 ± 0.010 | 0.006 ± 0.004 | 0.011 ± 0.007 | 0.012 ± 0.001 | 1.97 ± 1.23 | 0.22 ± 0.09 | 0.14 ± 0.06 | 0.23 ± 0.16 | 0.05 ± 0.03 | 0.08 ± 0.03 | 0.041 ± 0.011 (≈ 0.0337 µg/mL) | 0.021 ± 0.002 (≈ 0.0173 µg/mL) | MIC (S. pneumoniae DSM14378 [25]): 0.031 ± 0.023 µM (≈ 0.0255 µg/mL); MIC (S. pneumoniae CJ9400 [26]): 0.032 ± 0.03 µM (≈ 0.0263 µg/mL); MIC (S. pneumoniae CF6937 [27]): 0.034 ± 0.028 µM (≈ 0.028 µg/mL); MIC (S. pneumoniae BC7326 [28]): 0.016 ± 0.005 µM (≈ 0.0132 µg/mL); MIC (S. pneumoniae CF8919 [29]): 0.009 ± 0.001 µM (≈ 0.00741 µg/mL); MIC (S. pneumoniae PN8828 [30]): 0.005 ± 0.001 µM (≈ 0.00411 µg/mL); MIC (S. pneumoniae BC57 [31]): 0.012 ± 0.002 µM (≈ 0.00988 µg/mL); MIC90 (S. pneumoniae [32]): 0.01 to 0.04 µM (≈ 0.00823 to 0.0329 µg/mL); factor of reduction of viability of pneumococci (S. pneumoniae [20]; within 18 h): > 1000
5 | CC(=O)N[C@H]1[C@H]([C@H](O)[C@H](O)CO)OC(C(=O)O)=C[C@@H]1N=C(N)N [zanamivir] | >100 | >100 | >100 | > 50 | > 50 | > 50 | > 50 | > 50 | > 50 | > 50 | > 50 | > 50 | > 50 | > 50 | > 50 | > 50 | > 50 | > 50 | > 50 | > 50 | inhibition of NA activity, FL-based assay (in words) (pneumococcal NA [33]): did not show an effect; inhibition of NA activity, CL-based assay (in words) (pneumococcal NA [22]; data not shown): inefficacy; MIC (S. pneumoniae DSM14378 [25]): > 50 µM; MIC (S. pneumoniae CJ9400 [26]): > 50 µM; MIC (S. pneumoniae CF6937 [27]): > 50 µM; MIC (S. pneumoniae BC7326 [28]): > 50 µM; MIC (S. pneumoniae CF8919 [29]): > 50 µM; MIC (S. pneumoniae PN8828 [30]): > 50 µM; MIC (S. pneumoniae BC57 [31]): > 50 µM; inhibitory potency to pneumococcal NA (in words) (pneumococcal NA [34]): weak

Source: PMC5730044 (International journal of medical microbiology : IJMM, 2014)
